Experimental findings from ChEMBL document CHEMBL1150371, “Design and synthesis of benzenesulfonanilides active against methicillin-resistant Staphylococcus aureus and vancomycin-resistant Enterococcus” (Bioorg Med Chem, 2008) are described below.

The test system of data set [1] is Enterococcus faecium. Nature of the data set: Antimicrobial activity against vancomycin-resistant Enterococcus faecium FN-1 by microdilution susceptibility test. The class given is functional. The method in brief:
(§1)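 Broth microdilution MIC per Japan Society of Chemotherapy standard method. Cultures grown in sensitivity test broth at 37 °C to OD620 0.1, inoculum ≈10^5 CFU/mL. Twofold dilutions from DMSO stock, 500 to 0.2 µg/mL; 20 h, 37 °C, humid. MIC = lowest concentration clearly inhibiting growth by visual inspection; vancomycin standard; media, DMSO and water controls; at least duplicate.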
On the technique in general: In broth dilution the organism is exposed to a series of concentrations in liquid medium.

Data set [2] deals with Mus musculus. Put plainly: Acute toxicity in mouse at 100 mg/kg, ip upto 14 days. The class given is organism-based. Details: dose 100 mg/kg, route intraperitoneal. As to conditions: in vivo, 336 h. The method in brief: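 Male mice (15–30 g), water only for 12 h beforehand; compound in 0.5% CMC given ip at doses up to 100 mg kg-1, n = 5/group; toxic symptoms observed up to 14 days.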

Data set [3] relates to Staphylococcus aureus. Nature of the data set: Antimicrobial activity against methicillin-resistant Staphylococcus aureus OM584 by microdilution method. The class given is functional. The method in brief:
as §1

Data set [4] relates to Staphylococcus aureus. Nature of the data set: Antimicrobial activity against methicillin-resistant Staphylococcus aureus at […] by disk diffusion method. The class given is functional. The method in brief:
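Overnight nutrient-broth culture (35 °C, 12–18 h) of MRSA OM584 spread on Mueller-Hinton agar; 8-mm paper discs given 10 µL of 20 mM compound in DMSO; plates incubated at 37 °C about 20 h; inhibition zones measured and scored: −, ± (0–1 mm), +1 (1–15 mm), +2 (15–20 mm), +3 (>20 mm).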

≈ marks a conversion by molar mass, not a printed value. Calls of active or inactive are those of the source. No cut-off for these calls is given here. A value given as a limit tells only on which side of the number the result lay.

As to `O=S(=O)(Nc1cc(F)cc(F)c1)c1cc(C(F)(F)F)cc(C(F)(F)F)c1`, the MIC in data set [1] worked out at 7.8 µg/mL (≈ 19.2 µM); in data set [3], 2 µg/mL (≈ 4.94 µM). In addition, in data set [2], the Activity entry was “Non-toxic”.
`O=S(=O)(Nc1cc(Cl)cc(Cl)c1)c1cc(C(F)(F)F)cc(C(F)(F)F)c1`: the minimal inhibitory concentration (MIC) was found to be 1 µg/mL (≈ 2.28 µM) in data set [1] and 0.5 µg/mL (≈ 1.14 µM) in data set [3]. Besides, the Activity result in data set [2] was “Non-toxic”.
For `Cc1ccc(S(=O)(=O)Nc2cc(C(F)(F)F)cc(C(F)(F)F)c2)cc1`, the minimal inhibitory concentration (MIC) in data set [1] and in data set [3] was 62.5 µg/mL (≈ 163 µM) throughout. Also, in data set [4], the result was inactive.
With `O=S(=O)(Nc1cc(C(F)(F)F)cc(C(F)(F)F)c1)c1ccc(Cl)cc1`, the minimal inhibitory concentration (MIC) in data set [1] and in data set [3] was 7.8 µg/mL (≈ 19.3 µM) each time. Besides, the “inhibition zone (IZ)” value in data set [4] was 15 mm.
In the case of `O=S(=O)(Nc1cc(C(F)(F)F)cc(C(F)(F)F)c1)c1ccc(C(F)(F)F)cc1`, the minimum inhibitory concentration (MIC) came out at 7.8 µg/mL (≈ 17.8 µM) in data set [1] and 15.6 µg/mL (≈ 35.7 µM) in data set [3]. Also, the “inhibition zone (IZ)” value in data set [4] is given as >20 mm.
Regarding `COc1ccc(S(=O)(=O)Nc2cc(C(F)(F)F)cc(C(F)(F)F)c2)cc1`, the minimum inhibitory concentration (MIC) in data set [1] and in data set [3] was 62.5 µg/mL (≈ 157 µM) in each case. In addition, the “inhibition zone (IZ)” value in data set [4] is 1 mm.

One may read the MIC as the lowest concentration found to suppress growth. High values mean a less susceptible organism, low ones a more susceptible organism.
